Molecules are shown by their SMILES. Where “and” joins values, the source holds several entries; their conditions need not be identical. Equal values may be shown once. Calls of active or inactive are those of the source.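 Rule for the calls: active = fitted AC50 at or below twice the top valid tested dose for that sample, with falling signal; inconclusive = flat curve with 30 to 70% inhibition, or poor fit; inactive = the rest.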 Some results are limits rather than exact numbers.

Tested on in the first assay: not listed separately
The assay is described as follows: fluconazole-resistant Candida isolate growth inhibitors – retest at dose, dry powder, set 2, confirmation (AID 623897). The settings on record: C. albicans CaCi-17 growth, Alamar Blue fluorescence, 48 h; at 26 µM (top of the series). The gist of the method: (§1)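 schedule = growth 48 h at 37 °C, dye 2 h | technique = Alamar Blue fluorescence | control set = amphotericin B 10 µM as positive control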
(Resazurin is reduced to fluorescent resorufin, in cell work by metabolically active cells.)
For the compound `O=C1NC(=S)N(Cc2ccccc2)C12CCCCC2`, the activity change, negative = inhibition was 0.955% (inactive).

With `CCCOC(=O)N1C(=O)C2(CCCCC2)N(c2ccc(C)cc2)C1=S`, the activity change, negative = inhibition is 17.3% (inactive).

Take `O=C1NC(=S)NC12CCCCC2`: the activity change, negative = inhibition was 2.58% (inactive).

For `Cc1ccc(N2C(=S)N(C(=O)Oc3ccccc3)C(=O)C23CCCCC3)cc1`, the activity change, negative = inhibition is 1.41% (inactive).

Consider `O=C1NC(=S)N(c2ccc(F)cc2)C12CCCCC2`, for which the activity change, negative = inhibition was -18.2% (inactive).

In the case of `Cc1ccc(N2C(=S)NC(=O)C23CCCCC3)cc1`, the activity change, negative = inhibition is -4.65% (inactive).

Turning to `Cc1ccc(N2C(=S)N(C)C(=O)C23CCCCC3)cc1`, the activity change, negative = inhibition is -21% (inactive).

As to `Cc1ccc(N2C(=S)NC(=O)C23CCCC3)cc1`, the activity change, negative = inhibition is 4.84% (inactive).

For the compound `Cc1ccc(N2C(=O)C3(CCCCC3)NC2=S)cc1`, the activity change, negative = inhibition is 5.29% (inactive).

As to `CCOC(=O)N1C(=S)NC(=O)C12CCCCC2`, the activity change, negative = inhibition was 8.62% (inactive).

For the compound `CCOC(=O)N1C(=S)N(c2ccc(C)cc2)C2(CCCCC2)C1=NCc1ccccc1`, the activity change, negative = inhibition is 5.9% (inactive).

On to `CCCCN1C(=O)N(c2ccc(C)cc2)C2(CCCCC2)C1=O`, for which the activity change, negative = inhibition was 9.41% (inactive).

Regarding `CCOC(=O)N1C(=O)C2(CCC2)N(c2ccc(C)cc2)C1=S`, the activity change, negative = inhibition is 13.1% (inactive).

On to `Cc1ccc(N2C(=S)N(S(C)(=O)=O)C(=O)C23CCCCC3)cc1`, for which the activity change, negative = inhibition is 3.7% (inactive).

As for `CCOC(=O)N1C(=O)C2(CCCCC2)N(c2ccc(CC)cc2)C1=S`, the activity change, negative = inhibition was -31.8% (inactive).

As to `CCOC(=O)N1C(=O)C2(CCCCC2)NC1=S`, the activity change, negative = inhibition is -0.208% (inactive).

With `CCCc1ccc(N2C(=S)N(C(=O)OCC)C(=O)C23CCCCC3)cc1`, the activity change, negative = inhibition is -11.5% (inactive).

With `CC(C)N1C(=S)NC(=O)C12CCCCC2`, the activity change, negative = inhibition is -18.9% (inactive).

Consider `Cc1ccc(N2C(=S)NC(=O)C2(C)C)cc1`, for which the activity change, negative = inhibition is 2.64% (inactive).

Take `Cc1ccc(N2C(=S)N(C(=O)OC(C)C)C(=O)C23CCCCC3)cc1`: the activity change, negative = inhibition is 7.31% (inactive).

On to `CCOC(=O)N1C(=O)C2(CCCCC2)N(C(C)C)C1=S`, for which the activity change, negative = inhibition is -6.94% (inactive).

As to `Cc1ccc(N2C(=O)NC(=O)C23CCCCC3)cc1`, the activity change, negative = inhibition is 5.65% (inactive).

Regarding `CCOC(=O)N1C(=O)C2(CCCCC2)N(c2ccc(C(C)C)cc2)C1=S`, the activity change, negative = inhibition was 8.52% (inactive).

With `CCCCN1C(=O)C2(CCCCC2)N(c2ccc(C)cc2)C1=S`, the activity change, negative = inhibition was -7.78% (inactive).

Turning to `CCCC(=O)N1C(=O)C2(CCCCC2)N(c2ccc(C)cc2)C1=S`, the activity change, negative = inhibition is 8.69% (inactive).

Turning to `Cc1ccc(N2C(=O)C(=O)NC2=S)cc1`, the activity change, negative = inhibition was 5.65% (inactive).

Take `CCOC(=O)N1C(=O)C2(CCCC2)N(c2ccc(C)cc2)C1=S`: the activity change, negative = inhibition was 1.68% (inactive).

Regarding `Cc1ccc(N2C(=S)N(C(=O)OCc3ccccc3)C(=O)C23CCCCC3)cc1`, the activity change, negative = inhibition was 5.07% (inactive).

With `CCOC(=O)N1C(=O)C2(CCOCC2)N(c2ccc(C)cc2)C1=S`, the activity change, negative = inhibition was 0.474% (inactive).

In the case of `Cc1ccc(N2CC(=O)NC2=O)cc1`, the activity change, negative = inhibition was -8.61% (inactive).

As for `Cc1ccc(N2C(=O)N(C)C(=O)C23CCCCC3)cc1`, the activity change, negative = inhibition was 0.531% (inactive).

As to `CCOC(=O)N1C(=O)C(C)(C)N(c2ccc(C)cc2)C1=S`, the activity change, negative = inhibition was 11.1% (inactive).

On to `CCOC(=O)N1C(=S)N(c2ccc(C)cc2)C(=O)C12CCCCC2`, for which the activity change, negative = inhibition was 3.4% (inactive).

For a further assay, the system named is C. albicans CaCi-17 growth, Alamar Blue fluorescence, 48 h. Described as above.
Conditions: not given
The gist of the method: as §1
In the case of `CCOC(=O)N1C(=O)C2(CCCCC2)N(c2ccc(Cl)cc2)C1=S`, the AC50 was 1.37 µM.

For the compound `O=C1NC(=S)N(c2ccccc2)C12CCCCC2`, the AC50 is > 52 µM (inactive).

For `Cc1ccc(N2CC(=O)NC2=S)cc1`, the AC50 was > 52 µM (inactive).

As to `CCOC(=O)N1C(=O)C2(CCCCC2)N(c2ccc(F)cc2)C1=S`, the AC50 was 0.946 µM.

Take `Cc1ccc(N2C(=S)NC(=O)C23CCC3)cc1`: the AC50 is > 52 µM (inactive).

For `CCOC(=O)N1C(=O)C2(CCCCC2)N(c2ccccc2C)C1=S`, the AC50 was 23.9 µM.

On to `Cc1ccc(N2C(=S)N(C)C(=O)C23CCCCC3)cc1`, for which the AC50 was > 52 µM (inactive).

Regarding `CC1/C=C/C=C\C=C\C=C\C=C\C=C\C=C\C(O[C@H]2OC(C)C(O)C(N)C2O)CC2OC(O)(CC(O)CC(O)C(O)CCC(O)CC(O)CC(=O)OC(C)C(C)C1O)CC(O)C2C(=O)O` (some centres not stated), the half-maximal activity concentration (AC50) is 0.0301 µM.

For `CCOC(=O)N1C(=O)C2(CCCCC2)N(c2ccc(C)cc2)C1=S`, the AC50 was 8.5 µM and 9.7 µM.

For the compound `CCOC(=O)N1C(=O)N(c2ccc(C)cc2)C2(CCCCC2)C1=O`, the AC50 is > 52 µM (inactive).

With `CCOC(=O)N1C(=O)C2(CCCCC2)N(c2ccc(-c3ccccc3)cc2)C1=S`, the AC50 was > 52 µM (inactive).

Turning to `CCOC(=O)N1C(=O)C2(CCCCC2)N(c2ccccc2)C1=S`, the half-maximal activity concentration (AC50) is 4.15 µM.

On to `COC(=O)N1C(=O)C2(CCCCC2)N(c2ccc(C)cc2)C1=S`, for which the AC50 is 17.1 µM.

Take `Cc1ccc(N2C(=S)NC(=O)C23CCOCC3)cc1`: the AC50 is > 52 µM (inactive).

On to `CCOC(=O)N1C(=O)C2(CCCCC2)N(c2cccc(C)c2)C1=S`, for which the concentration at half-maximal activity (AC50) was 8.16 µM.

With `CCOC(=O)N1C(=O)C2(CCCCC2)N(c2ccc(C#N)cc2)C1=S`, the AC50 is 1.76 µM.

For the compound `CCOC(=O)N1C(=O)C2(CCCCC2)N(Cc2ccccc2)C1=S`, the half-maximal activity concentration (AC50) was 22.8 µM.

Turning to `CCOC(=O)N1C(=O)C2(CCCCC2)N(c2ccc(C(C)(C)C)cc2)C1=S`, the AC50 was > 52 µM (inactive).

Regarding `CCOC(=O)N1C(=O)C2(CCCCC2)N(c2ccc(C(F)(F)F)cc2)C1=S`, the AC50 was 16.2 µM.

What is called AC50 is the midpoint of the concentration-response curve, whichever way the signal moves.
